How the values were obtained:
[1] = tested on: chloroquine-resistant P. falciparum Dd2 parasites; test: SYBR Green I dose–response assay against Dd2 parasites; format: cell-based; conditions: Plasmodium falciparum, DD2, read-out: EC50 Dd2, chloroquine-resistant P. falciparum Dd2, three or more independent experiments
How it was run: (§1)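 Dose–response EC50 values, each from three or more independent experiments. Dd2 and 3D7 runs use chloroquine as comparator. The selectivity index is calculated as HepG2 EC50 divided by Dd2 EC50.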

[2] = tested on: wild-type P. falciparum 3D7 cells; test: dose–response assay against 3D7 cells; format: cell-based; conditions: Plasmodium falciparum, 3D7, read-out: EC50 3D7
How it was run: as §1

[3] = tested on: HepG2 (liver hepatocellular carcinoma) cells; test: HepG2; format: cell-based, human; conditions: for selectivity index (SI): HepG2 EC50/EC50 Dd2 cells; for EC50: Homo sapiens, HepG2, read-out: EC50 HepG2
How it was run: as §1

[4] = tested on: P. falciparum Dd2 cultures; test: kinetic kill experiments; format: cell-based, Plasmodium falciparum; conditions: Plasmodium falciparum, DD2, read-out: 5 × EC50
How it was run: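 Asynchronous Dd2 cultures are exposed to test compound for 6, 12, 24 or 48 h at 0.15% DMSO, then washed three times in RPMI and resuspended in culture medium. Parasite growth is monitored daily for 96 h. DHA (50 nM) and atovaquone (6.6 nM) serve as controls.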

Row | Compound | EC50 [1] | EC50 [2] | selectivity index (SI) [3] | EC50 [3] | EC50 [4]
1 | CCN(CC)CCCC(C)Nc1ccnc2cc(Cl)ccc12 (centres unmarked) [Chloroquine, reference compound] | 190 nM | 17 nM |  |  | 
2 | CC[C@]12CCCN3CCc4c(n(c5ccccc45)[C@@](O)(C(=O)OC)C1)[C@@H]32 [Compound 1, Vincamine, reference compound] | > 50000 nM | > 50000 nM |  |  | 
3 | CC[C@@]12C=C(C(=O)OC)n3c(c(c4ccccc43)CCNCCC1)[C@@H]2c1ccc(O)cc1 [Compound 18, Methyl (11S,19S)-11-ethyl-19-(4-hydroxyphenyl)-8,15-diazatetracyclo[9.6.2.0^2,7.0^8,18]nonadeca-1(18),2(7),3,5,9-pentaene-9-carboxylate] | 10800 ± 2930 nM |  |  |  | 
4 | CC[C@@]12C=C(C(=O)OC)n3c(c(c4ccccc43)CCN(/C=C/C(=O)OC)CCC1)[C@@H]2c1ccc(OC(C)=O)cc1 [Compound 19, Methyl (11S,19S)-19-[4-(acetyloxy)phenyl]-11-ethyl-15-[(1E)-3-methoxy-3-oxoprop-1-en-1-yl]-8,15-diazatetracyclo[9.6.2.0^2,7.0^8,18]nonadeca-1(18),2(7),3,5,9-pentaene-9-carboxylate] | 6110 ± 1560 nM |  |  |  | 
5 | CC[C@@]12C=C(C(=O)OC)n3c(c(c4ccccc43)CCN(C(C)=O)CCC1)[C@@H]2c1ccc(O)cc1 [Compound 20, methyl (11S,19S)-15-acetyl-11-ethyl-19-(4-hydroxyphenyl)-8,15-diazatetracyclo[9.6.2.0^2,7.0^8,18]nonadeca-1(18),2(7),3,5,9-pentaene-9-carboxylate] | > 20000 nM | 12000 ± 3400 nM |  |  | 
6 | CC[C@@]12C=C(C(=O)OC)n3c(c(c4ccccc43)CCN(C(=O)c3ccc(OC)nc3)CCC1)[C@@H]2c1ccc(O)cc1 [Compound 21, methyl (11S,19S)-11-ethyl-19-(4-hydroxyphenyl)-15-(6-methoxypyridine-3-carbonyl)-8,15-diazatetracyclo[9.6.2.0^2,7.0^8,18]nonadeca-1(18),2(7),3,5,9-pentaene-9-carboxylate] | 630 ± 120 nM | 1330 ± 180 nM |  |  | 
7 | CC[C@@]12C=C(C(=O)OC)n3c(c(c4ccccc43)CCN(C(=O)COCCOCCOC)CCC1)[C@@H]2c1ccc(O)cc1 [Compound 22, methyl (11S,19S)-11-ethyl-19-(4-hydroxyphenyl)-15-{2-[2-(2-methoxyethoxy)ethoxy]acetyl}-8,15-diazatetracyclo[9.6.2.0^2,7.0^8,18]nonadeca-1(18),2(7),3,5,9-pentaene-9-carboxylate] | 4100 ± 550 nM |  |  |  | 
8 | CC[C@@]12C=C(C(=O)OC)n3c(c(c4ccccc43)CCN(C(=O)C3CCCCC3)CCC1)[C@@H]2c1ccc(O)cc1 [Compound 23, methyl (11S,19S)-15-cyclohexanecarbonyl-11-ethyl-19-(4-hydroxyphenyl)-8,15-diazatetracyclo[9.6.2.0^2,7.0^8,18]nonadeca-1(18),2(7),3,5,9-pentaene-9-carboxylate] | 2530 ± 340 nM |  |  |  | 
9 | CC[C@@]12C=C(C(=O)OC)n3c(c(c4ccccc43)CCN(C(=O)c3ccc(C(F)(F)F)cc3)CCC1)[C@@H]2c1ccc(O)cc1 [Compound 24, methyl (11S,19S)-11-ethyl-19-(4-hydroxyphenyl)-15-[4-(trifluoromethyl)benzoyl]-8,15-diazatetracyclo[9.6.2.0^2,7.0^8,18]nonadeca-1(18),2(7),3,5,9-pentaene-9-carboxylate] | 1540 ± 4 nM |  |  |  | 
10 | CC[C@@]12C=C(C(=O)OC)n3c(c(c4ccccc43)CCN(C(=O)c3cccnc3)CCC1)[C@@H]2c1ccc(O)cc1 [Compound 25, methyl (11S,19S)-11-ethyl-19-(4-hydroxyphenyl)-15-(pyridine-3-carbonyl)-8,15-diazatetracyclo[9.6.2.0^2,7.0^8,18]nonadeca-1(18),2(7),3,5,9-pentaene-9-carboxylate] | 550 ± 70 nM | 2250 ± 400 nM | >45 | > 25000 nM | 
11 | CC[C@@]12C=C(C(=O)OC)n3c(c(c4ccccc43)CCN(C(=O)c3ccco3)CCC1)[C@@H]2c1ccc(O)cc1 [Compound 26, methyl (11S,19S)-11-ethyl-15-(furan-2-carbonyl)-19-(4-hydroxyphenyl)-8,15-diazatetracyclo[9.6.2.0^2,7.0^8,18]nonadeca-1(18),2(7),3,5,9-pentaene-9-carboxylate] | 2480 ± 330 nM | 1800 ± 360 nM | >10 | > 25000 nM | 
12 | CC[C@@]12C=C(C(=O)OC)n3c(c(c4ccccc43)CCN(C(=O)c3cncnc3)CCC1)[C@@H]2c1ccc(O)cc1 [Compound 27, methyl (11S,19S)-11-ethyl-19-(4-hydroxyphenyl)-15-(pyrimidine-5-carbonyl)-8,15-diazatetracyclo[9.6.2.0^2,7.0^8,18]nonadeca-1(18),2(7),3,5,9-pentaene-9-carboxylate] | 730 ± 110 nM | 1990 ± 300 nM | >34 | > 25000 nM | 
13 | CC[C@@]12C=C(C(=O)OC)n3c(c(c4ccccc43)CCN(C(=O)c3ccno3)CCC1)[C@@H]2c1ccc(O)cc1 [Compound 28, methyl (11S,19S)-11-ethyl-19-(4-hydroxyphenyl)-15-(1,2-oxazole-5-carbonyl)-8,15-diazatetracyclo[9.6.2.0^2,7.0^8,18]nonadeca-1(18),2(7),3,5,9-pentaene-9-carboxylate] | 2140 ± 360 nM | 970 ± 30 nM | >11 | > 25000 nM | 
14 | CC[C@@]12C=C(C(=O)OC)n3c(c(c4ccccc43)CCN(C(=O)c3ccc[nH]3)CCC1)[C@@H]2c1ccc(O)cc1 [Compound 29, methyl (11S,19S)-11-ethyl-19-(4-hydroxyphenyl)-15-(1H-pyrrole-2-carbonyl)-8,15-diazatetracyclo[9.6.2.0^2,7.0^8,18]nonadeca-1(18),2(7),3,5,9-pentaene-9-carboxylate] | 2980 ± 400 nM | 3180 ± 70 nM |  |  | 
15 | CC[C@@]12C=C(C(=O)OC)n3c(c(c4ccccc43)CCN(C(=O)c3ccncc3)CCC1)[C@@H]2c1ccc(O)cc1 [Compound 31, methyl (11S,19S)-11-ethyl-19-(4-hydroxyphenyl)-15-(pyridine-4-carbonyl)-8,15-diazatetracyclo[9.6.2.0^2,7.0^8,18]nonadeca-1(18),2(7),3,5,9-pentaene-9-carboxylate] | 5900 ± 260 nM |  |  |  | 
16 | CC[C@@]12C=C(C(=O)OC)n3c(c(c4ccccc43)CCN(C(=O)c3cncc(Cl)c3)CCC1)[C@@H]2c1ccc(O)cc1 [Compound 32, methyl (11S,19S)-15-(5-chloropyridine-3-carbonyl)-11-ethyl-19-(4-hydroxyphenyl)-8,15-diazatetracyclo[9.6.2.0^2,7.0^8,18]nonadeca-1(18),2(7),3,5,9-pentaene-9-carboxylate] | 490 ± 100 nM | 2220 ± 340 nM | >51 | > 25000 nM | 
17 | CC[C@@]12C=C(C(=O)OC)n3c(c(c4ccccc43)CCN(C(=O)c3cncc(Br)c3)CCC1)[C@@H]2c1ccc(O)cc1 [Compound 33, methyl (11S,19S)-15-(5-bromopyridine-3-carbonyl)-11-ethyl-19-(4-hydroxyphenyl)-8,15-diazatetracyclo[9.6.2.0^2,7.0^8,18]nonadeca-1(18),2(7),3,5,9-pentaene-9-carboxylate] | 650 ± 9 nM | 1700 ± 320 nM | >38 | > 25000 nM | 
18 | CC[C@@]12C=C(C(=O)OC)n3c(c(c4ccccc43)CCN(C(=O)c3ccccc3)CCC1)[C@@H]2c1ccc(O)cc1 [Compound 34, methyl (11S,19S)-15-benzoyl-11-ethyl-19-(4-hydroxyphenyl)-8,15-diazatetracyclo[9.6.2.0^2,7.0^8,18]nonadeca-1(18),2(7),3,5,9-pentaene-9-carboxylate] | 2950 ± 1140 nM | 6600 ± 1060 nM |  |  | 
19 | C[C@H]1[C@@H](O)O[C@@H]2O[C@@]3(C)CC[C@H]4[C@H](C)CC[C@@H]1[C@@]24OO3 [Dihydroartemisinin (DHA), Dihydroartemisinin, reference compound] |  |  |  |  | 50 nM
20 | O=C1C(O)=C([C@H]2CC[C@H](c3ccc(Cl)cc3)CC2)C(=O)c2ccccc21 [atovaquone, reference compound] |  |  |  |  | 6.6 nM

Reference: publication PMC8359148 (ACS Omega, 2021)
